Active and inactive are the calls of the source.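 Rule for the calls, unless noted: active = inhibition of the reporter signal at or above 50%; inactive = inhibition below 50%.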
Legend:
[1] = inhibitors of TNFa-induced NFkB p65 translocation, primary screen, imaging, HUVEC, MLSMR starter and 10KST1 sets (AID 438;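 active = inhibition above 20% together with a positive visual image hit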;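 note: compound added about 3h40 before a 20 min TNFalpha stimulation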;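 for inhibition: signal is the nuclear over cytoplasmic p65 intensity ratio per well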); conditions: HUVEC TNFa-induced p65 nuclear translocation; cell count: measured here: nuclei count (cytotoxicity indicator), at 2.08 µM; inhibition: at 2 µM, stronger effect = higher value, 0% TNFa-plus-vehicle, 100% no-TNFa wells
[2] = inhibitors of mutant huntingtin aggregation, primary screen, imaging, exon1htt(103Q)mCFP cells, high-content imaging (AID 483;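 active = visual image review flags a hit and inhibition of aggregation exceeds 20%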;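 note: compound exposure lasted 3 days before fixation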;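 for nuclei count: percent of the per-plate median nuclei count of sample wells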); conditions: exon1htt(103Q)mCFP cell line, aggregate imaging, at 2 µM; inhibition of aggregation: stronger effect = higher value; nuclei count: measured here: cell count, toxicity
[3] = inhibitors of E-selectin induction by TNFa, primary screen, imaging, HUVEC, immunofluorescence, MLSMR starter and 10KST1 sets (AID 487;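 active = visually confirmed hit in the image check and inhibition above 20%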;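 for inhibition: signal is fraction of cell area covered by stained E-selectin grains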;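 for nuclei count: 100% = median nuclei count of all wells on the same plate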); conditions: HUVEC TNFalpha-induced E-selectin immunofluorescence imaging, at 2 µM; inhibition: stronger effect = higher value; nuclei count: measured here: cell number, toxicity
[4] = target: Voltage-gated potassium channel subunit beta-2 (Rattus norvegicus) (UniProt P62483); experiment: KvBeta enzyme negative modulators, primary screen, biochemical, NADPH fluorescence (AID 622;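 active = fluorescence slope higher than the sample average by over 3 SD, cut at about -0.22 in these data, passing the limit was not always enough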;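 note: slope of raw intensity against log time taken from 70 to 1610 s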); conditions: recombinant KvBeta, 4-cyanobenzaldehyde reduction, at 10 µM, stronger effect = higher value
[5] = target: Voltage-gated potassium channel subunit beta-2 (Rattus norvegicus) (UniProt P62483); experiment: KvBeta positive modulators, primary screen, biochemical, NADPH fluorescence (AID 623;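 active = NADPH fluorescence slope more negative than the mean of all samples by about 3 SD, 99.7% confidence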;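 note: fluorescence intensity change per second fitted from 20 to 320 s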); conditions: Recombinant KvBeta, NADPH fluorescence decrease slope, 10 min; at 10 µM; stronger effect = lower value
[6] = target: Muscarinic acetylcholine receptor M4 (Homo sapiens) (UniProt P08173); experiment: compounds altering M4/GIRK thallium flux, either direction, primary screen, M4 allosteric agonist project, cell-based, HEK293 M4/GIRK, BTC-AM (AID 625;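 active = fluorescence slope after compound addition differing from the mean of all tested samples at 99.7% confidence, mostly higher but some lower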;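 note: thallium influx through GIRK channels coupled to M4 in HEK293 cells with BTC-AM dye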); conditions: at 10 µM, actives lie on both sides
Procedure, shortened: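 System: HEK293 cells with M4 receptor and GIRK channels | Incubation: Cells overnight at 37 °C, BTC-AM loading 1 h, reads 2 min total | Technique: Kinetic BTC-AM fluorescence sampled at 1 Hz, 10 s pre-addition baseline | Measure: Post-addition slope, 15–24 s, of baseline-normalized fluorescence | Control set: Carbachol positive, DMSO negative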

[7] = inhibitors of Sendai virus-induced IRF3 signaling, primary screen, TLR/RLR signaling modifier project, cell-based, Sendai virus stimulus, luciferase, 10K MLSCN set (AID 602276;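 active = inhibition at or above 50% at 10 µM; inactive = inhibition below 50%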;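 note: firefly luciferase from ISG56 promoter only with Renilla not read in this screen; 0% = Sendai virus plus DMSO and 100% = medium plus DMSO without virus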); conditions: HEK293 RL24 IRF3 luciferase reporter, at 10 µM, stronger effect = higher value
[8] = inhibitors of poly I:C-induced TLR3 signaling, primary screen, cell-based, poly I:C stimulus, luciferase, 10K MLSCN set (AID 602277); conditions: HEK293-TLR3 RL24 IRF3 luciferase reporter, at 10 µM, stronger effect = higher value

Chain of Voltage-gated potassium channel subunit beta-2 (Rattus norvegicus) (P62483 whole entry, looked up): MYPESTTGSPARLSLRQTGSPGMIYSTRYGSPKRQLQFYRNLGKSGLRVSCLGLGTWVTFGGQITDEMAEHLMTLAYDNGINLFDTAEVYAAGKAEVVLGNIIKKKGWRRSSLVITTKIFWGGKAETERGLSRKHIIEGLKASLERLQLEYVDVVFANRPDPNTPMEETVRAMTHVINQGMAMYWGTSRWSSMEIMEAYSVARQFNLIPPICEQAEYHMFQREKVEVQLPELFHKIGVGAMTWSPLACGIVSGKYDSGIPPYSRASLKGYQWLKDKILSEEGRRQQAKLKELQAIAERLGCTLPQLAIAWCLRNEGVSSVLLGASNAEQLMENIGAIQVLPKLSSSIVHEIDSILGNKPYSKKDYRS
Chain of Muscarinic acetylcholine receptor M4 (Homo sapiens) (P08173 whole entry, looked up): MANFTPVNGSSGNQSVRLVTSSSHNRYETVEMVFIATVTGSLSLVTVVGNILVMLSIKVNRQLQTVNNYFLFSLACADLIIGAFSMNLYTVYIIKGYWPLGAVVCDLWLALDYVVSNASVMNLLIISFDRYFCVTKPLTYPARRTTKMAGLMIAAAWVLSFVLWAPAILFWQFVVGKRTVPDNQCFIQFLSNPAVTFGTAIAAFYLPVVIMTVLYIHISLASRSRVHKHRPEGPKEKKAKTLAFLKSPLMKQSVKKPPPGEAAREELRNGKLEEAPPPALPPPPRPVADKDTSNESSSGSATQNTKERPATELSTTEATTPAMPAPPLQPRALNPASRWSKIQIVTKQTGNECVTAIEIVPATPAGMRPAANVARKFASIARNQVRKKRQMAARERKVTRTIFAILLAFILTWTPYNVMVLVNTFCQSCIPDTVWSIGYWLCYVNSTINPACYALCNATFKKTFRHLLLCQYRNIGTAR

| Compound | cell count [1] | inhibition [1] | inhibition of aggregation [2] | nuclei count [2] [%] | inhibition [3] | nuclei count [3] [%] | fluorescence slope [4] | NADPH fluorescence slope [5] | fluorescence slope [6] | inhibition [7] | inhibition [8] |
| --- | --- | --- | --- | --- | --- | --- | --- | --- | --- | --- | --- |
| O=S(=O)(c1ccc(Br)s1)N1CCCCC1 | 479 | -1.6% (inactive) | -18.8% (inactive) | 100 | 0.6% (inactive) | 106 | -0.615 (inactive) | 4.4e-05 (inactive) | 0.00346 (inactive) | 5.16% (inactive) | 9.33% (inactive) |
| CCOC(=O)CNc1ccc2c(c1)OCO2 | 368 | -7.7% (inactive) | 8.3% (inactive) | 99.8 | -105% (inactive) | 118 | -0.488 (inactive) | -0.000182 (inactive) | 0.00399 (inactive) | 8.79% (inactive) | 12.5% (inactive) |
| COCCn1c(=O)[nH]c2cc(C(=O)N3CCN(c4ccccc4OC)CC3)ccc2c1=O | 806 | -7.9% (inactive) | 5.5% (inactive) | 102 | -28.7% (inactive) | 117 | -0.44 (inactive) | 9.4e-06 (inactive) | 0.00559 (inactive) | 10.5% (inactive) | 12.4% (inactive) |
| N#CCSc1nc(-c2ccccc2)cs1 | 371 | 5% (inactive) | 1.3% (inactive) | 103 | -25.1% (inactive) | 109 | -0.566 (inactive) | -1.8e-05 (inactive) | 0.0051 (inactive) | -34.5% (inactive) | -75.5% (inactive) |
| COc1ccccc1Nc1nc(N)nc(CSc2nccc(C)n2)n1 | 701 | -8.6% (inactive) | -9.5% (inactive) | 99.9 | 28.3% (inactive) | 112 | -0.546 (inactive) | 4.7e-05 (inactive) | 0.00561 (inactive) | 11.6% (inactive) | 5.69% (inactive) |
| Oc1c(Cl)cc(Cl)c2c1NCCC2 | 313 | 0.4% (inactive) | -13.1% (inactive) | 100 | -47.5% (inactive) | 91.9 | -0.466 (inactive) | -3e-05 (inactive) | 0.00523 (inactive) | 11.2% (inactive) | 31.8% (inactive) |
| CCn1c(SCC(=O)Nc2ccc(C(C)=O)cc2)nc2ccccc21 | 227 | 14.4% (inactive) | -7.2% (inactive) | 101 | -2.2% (inactive) | 98.3 | -0.453 (inactive) | -0.000344 (inactive) | 0.00502 (inactive) | -13% (inactive) | -19.9% (inactive) |
| CCOC(=O)CSc1nc2cc(C(=O)NCc3ccco3)ccc2c(=O)n1C1CCCCC1 | 455 | 4.3% (inactive) | -11.8% (inactive) | 92 | 10% (inactive) | 93.7 | -0.397 (inactive) | -5.9e-05 (inactive) | 0.00847 (inactive) | 12.1% (inactive) | 18.6% (inactive) |
| COc1ccc(CC(=O)NCc2cccs2)cc1 | 568 | -20.6% (inactive) | -32.4% (inactive) | 103 | -83.1% (inactive) | 140 | -0.399 (inactive) | 0.000126 (inactive) | 0.0067 (inactive) | 31% (inactive) | 16.3% (inactive) |
| CCOC(=O)C1CCCN(C(=O)c2cc(=O)c3ccccc3o2)C1 (stereo not drawn) | 376 | -18.9% (inactive) | -28.1% (inactive) | 114 | -38.4% (inactive) | 98.7 | -0.426 (inactive) | 2.6e-05 (inactive) | 0.00575 (inactive) | 14.5% (inactive) | 19.9% (inactive) |
| O=C1CC(N2CCOCC2)C(=O)N1c1ccc2c(c1)OCO2 (stereo not drawn) | 459 | 7.5% (inactive) | -9.9% (inactive) | 105 | -175% (inactive) | 120 | -0.574 (inactive) | -3.1e-05 (inactive) | 0.00505 (inactive) | 4.21% (inactive) | 10.1% (inactive) |
| COc1ccc(N2CCN(c3ncnc4c3cnn4-c3ccc(C)cc3C)CC2)cc1 | 683 | -10.9% (inactive) | -20.3% (inactive) | 117 | -33.1% (inactive) | 98 | -0.558 (inactive) | -4.3e-05 (inactive) | 0.00551 (inactive) | 5.2% (inactive) | -20.2% (inactive) |
| O=C(Nc1c(-c2ccccc2)nc2ccccn12)c1ccco1 | 466 | -7.2% (inactive) | 8.4% (inactive) | 103 | 13.2% (inactive) | 109 | -0.56 (inactive) | 4.7e-05 (inactive) | 0.00475 (inactive) | -7.17% (inactive) | -12.7% (inactive) |
| Cc1cc(NC(=O)Cn2cnc3c(cnn3C(C)(C)C)c2=O)no1 | 645 | 1.1% (inactive) | -5.1% (inactive) | 113 | 7% (inactive) | 102 | -0.573 (inactive) | -3.1e-05 (inactive) | 0.00541 (inactive) | -18.6% (inactive) | -0.822% (inactive) |
| COc1ccccc1NC(=O)N1CCN(c2cccc(C(F)(F)F)c2)CC1 | 380 | 4.7% (inactive) | 12.5% (inactive) | 107 | -103% (inactive) | 118 | -0.27 (inactive) | -2.7e-05 (inactive) | 0.00535 (inactive) | -10.2% (inactive) | -42% (inactive) |
| CCOC(=O)c1c(C)c(C(=O)NCC2CCCO2)c(C)n1C (stereo not drawn) | 267 | -2% (inactive) | -10.1% (inactive) | 94.7 | -8% (inactive) | 74.6 | -0.461 (inactive) | -6e-06 (inactive) | 0.00685 (inactive) | 14.1% (inactive) | 20.9% (inactive) |
| CCN(Cc1nc2cc(OC)c(OC)cc2c(=O)[nH]1)C(=O)c1ccc(S(=O)(=O)N(C)C)cc1 | 311 | 11.1% (inactive) | -0.9% (inactive) | 119 | 14.8% (inactive) | 89.6 | -0.399 (inactive) | -0.000108 (inactive) | 0.00948 (inactive) | 13.8% (inactive) | 28.7% (inactive) |
| Cc1nc2c3cnn(-c4ccccc4)c3ncn2n1 | 470 | 1.7% (inactive) | -9.9% (inactive) | 105 | -62.2% (inactive) | 108 | -0.406 (inactive) | 8.7e-05 (inactive) | 0.00848 (inactive) | -1.03% (inactive) | -18.2% (inactive) |
| Cc1cccc(C)c1NC(=O)N1CCN(C2CCCCC2)CC1 | 364 | 1.2% (inactive) | -2% (inactive) | 106 | -8.3% (inactive) | 106 | -0.578 (inactive) | -3.9e-05 (inactive) | 0.00564 (inactive) | -1.81% (inactive) | 18.1% (inactive) |
| COc1ccc2cc(C#N)c(NC(C)C)nc2c1 | 481 | 3.6% (inactive) | -25.6% (inactive) | 96.4 | -23.1% (inactive) | 108 | -0.495 (inactive) | -0.000141 (inactive) | 0.00581 (inactive) | 8% (inactive) | 23% (inactive) |
| Cc1nc(NC2=NCN(CCc3ccccc3)CN2)nc2c(C)cccc12 | 428 | 46.4% (active) | -2.2% (inactive) | 79.5 | -18.7% (inactive) | 104 | -0.457 (inactive) | -1.3e-05 (inactive) | 0.0048 (inactive) | 27.7% (inactive) | 28.3% (inactive) |
| CCCNC(=O)c1c(N)n(-c2cc(OC)cc(OC)c2)c2nc3ccccc3nc12 | 587 | -7% (inactive) | 3% (inactive) | 93.7 | -89.1% (inactive) | 135 | -0.367 (inactive) | 2.2e-05 (inactive) | 0.00602 (inactive) | 8.54% (inactive) | -6.79% (inactive) |
| Cc1cc2oc(=O)cc(CN3CCCCC3)c2cc1C(C)C | 366 | -3.9% (inactive) | -20.2% (inactive) | 91.1 | 67.8% (active) | 56.9 | -0.56 (inactive) | -2.5e-05 (inactive) | 0.0051 (inactive) | 10.7% (inactive) | 40.9% (inactive) |
| CCC(C)NC(=O)c1cc(-c2ccc(OC)cc2)on1 (stereo not drawn) | 689 | -15.5% (inactive) | 1.3% (inactive) | 101 | 13.2% (inactive) | 108 | -0.286 (inactive) | -1.4e-05 (inactive) | 0.00668 (inactive) | -45.5% (inactive) | -170% (inactive) |
| CCOC(=O)N1CCN(c2cc3nccnc3cc2F)CC1 | 412 | 3.1% (inactive) | -5.3% (inactive) | 113 | -54.5% (inactive) | 111 | -0.173 (inactive) | -4.3e-05 (inactive) | 0.00552 (inactive) | 10.4% (inactive) | -18.8% (inactive) |
| CN(C)S(=O)(=O)c1ccc2c(c1)C(CC(=O)O)OC2=O (stereo not drawn) | 616 | 2.3% (inactive) | 13.2% (inactive) | 109 | 27.5% (inactive) | 105 | -0.511 (inactive) | 0.000172 (inactive) | 0.00625 (inactive) | 17.3% (inactive) | 26.3% (inactive) |
| Cc1cc(Cl)c(S(=O)(=O)N2CCN(c3ccc(F)cc3)CC2)cc1OCC(N)=O | 373 | -9% (inactive) | 0.5% (inactive) | 97.1 | -37.6% (inactive) | 96.1 | -0.587 (inactive) | -9.2e-05 (inactive) | 0.0038 (inactive) | 19.6% (inactive) | 9.49% (inactive) |
| O=C(CSC1=NCCS1)NCc1ccco1 | 294 | 0.2% (inactive) | 16.5% (inactive) | 87.2 | -109% (inactive) | 108 | -0.268 (inactive) | 1.6e-06 (inactive) | 0.00551 (inactive) | -13.7% (inactive) | -22.5% (inactive) |
| Cc1ccc(CNC(=O)c2coc(=O)c3ccccc23)o1 | 581 | 0.6% (inactive) | 4.6% (inactive) | 102 | 58.5% (inactive) | 55.6 | -0.445 (inactive) | -0.000402 (inactive) | 0.00482 (inactive) |  | 98.4% (active) |

Reference: PubChem BioAssay
